The text below walks through data of ChEMBL document CHEMBL1148647, “Structure-activity relationship studies on a series of novel, substituted 1-benzyl-5-phenyltetrazole P2X7 antagonists” (J Med Chem, 2006).

Data set [1] has as its system Rattus norvegicus. The data set can be described thus: Reversal of mechanical allodynia in L5/L6 spinal nerve tight ligation model of neuropathic pain in ip dosed rat relative to control. In kind it is functional. In short, it runs like this:
(§1)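 Spinal nerve ligation (L5/L6, Chung) done 7-14 days before testing. Antagonist given ip at 10-300 µmol/kg. Von Frey hair applied 30 min after dosing. Paw withdrawal threshold on injured (left) side compared with contralateral paw. ED50 and maximal response relative to contralateral side derived.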

Data set [2] has as its target T1, P2X purinoceptor 7 (Rattus norvegicus, UniProt Q64663).
T1 sequence (Q64663 whole entry): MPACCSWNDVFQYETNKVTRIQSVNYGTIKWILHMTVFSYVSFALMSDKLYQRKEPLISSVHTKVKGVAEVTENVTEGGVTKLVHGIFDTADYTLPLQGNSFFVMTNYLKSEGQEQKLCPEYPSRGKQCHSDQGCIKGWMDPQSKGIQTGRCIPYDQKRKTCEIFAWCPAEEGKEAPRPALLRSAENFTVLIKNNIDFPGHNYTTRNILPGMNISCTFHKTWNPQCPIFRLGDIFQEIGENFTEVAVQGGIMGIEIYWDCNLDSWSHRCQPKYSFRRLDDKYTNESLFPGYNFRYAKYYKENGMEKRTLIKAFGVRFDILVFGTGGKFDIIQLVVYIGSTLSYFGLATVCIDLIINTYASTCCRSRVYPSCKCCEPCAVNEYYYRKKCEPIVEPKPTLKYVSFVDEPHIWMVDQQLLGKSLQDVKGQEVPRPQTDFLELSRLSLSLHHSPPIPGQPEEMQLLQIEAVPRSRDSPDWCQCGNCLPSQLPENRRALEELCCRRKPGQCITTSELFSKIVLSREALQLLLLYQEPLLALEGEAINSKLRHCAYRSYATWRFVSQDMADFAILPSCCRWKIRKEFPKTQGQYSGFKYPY
Nature of the data set: Antagonist activity at rat P2X7 receptor expressed in human 1321N1 cells assessed as inhibition of calcium flux by FLIPR. In kind it is functional, cell-based. The method in brief: (§2)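 Recombinant P2X7 (human or rat) stably transfected into human 1321N1 astrocytoma cells lacking endogenous P2X receptor function. Fluo-4 calcium dye, FLIPR read-out. 5-min antagonist pretreatment, then BzATP agonist. IC50 determined.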
(Calcium assays in cells follow changes in intracellular calcium, usually with a dye or a luminescent sensor.)

Data set [3] has as its system THP-1. The data set can be described thus: Inhibition of ILbeta production in human THP1 cells. The format is functional, cell-based. The method in brief: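 Human THP-1 cells differentiated with LPS and IFNγ, then stimulated with BzATP for 30 min in presence of test compound. Released IL-1β quantified by EIA.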
Data set [4] deals with Rattus norvegicus. Nature of the data set: Impairment of motor function in rat by rotarod assay up to 300 umol/kg, ip. In kind it is functional, organism-based. In short, it runs like this:
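Accelerating rotarod, ip dosing up to 300 µmol/kg. Time for the animal to fall from the rod recorded.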
On the technique in general: In the rotarod test animals must keep their balance on a rotating rod.

For data set [5], the system named is Rattus norvegicus. The data set can be described thus: Reversal of mechanical allodynia in L5/L6 spinal nerve tight ligation model of neuropathic pain in ip dosed rat. In kind it is functional. The method in brief: as §1
Data set [6] relates to THP-1. The data set can be described thus: Ability to block pore formation in human THP1 cells assessed as inhibition of YO-PRO-1 diiodide dye uptake. In kind it is functional, cell-based. In short, it runs like this: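 Differentiated human THP-1 cells stimulated with agonist BzATP for 1 h in presence of test compound. Pore formation read as inhibition of cellular uptake of the impermeable dye YO-PRO-1 diiodide.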

Data set [7] can be described thus: Half life in rat at 10 umol/kg. In kind it is ADME, organism-based. The conditions noted are these: in vivo.
Data set [8] in a line: Oral bioavailability in rat at 10 umol/kg, ip. The conditions noted are these: in vivo, intraperitoneal, read-out: Activity. In kind it is ADME, organism-based.
Data set [9] addresses T2, P2X purinoceptor 7 (Homo sapiens, UniProt Q99572).
T2 sequence (Q99572 whole entry): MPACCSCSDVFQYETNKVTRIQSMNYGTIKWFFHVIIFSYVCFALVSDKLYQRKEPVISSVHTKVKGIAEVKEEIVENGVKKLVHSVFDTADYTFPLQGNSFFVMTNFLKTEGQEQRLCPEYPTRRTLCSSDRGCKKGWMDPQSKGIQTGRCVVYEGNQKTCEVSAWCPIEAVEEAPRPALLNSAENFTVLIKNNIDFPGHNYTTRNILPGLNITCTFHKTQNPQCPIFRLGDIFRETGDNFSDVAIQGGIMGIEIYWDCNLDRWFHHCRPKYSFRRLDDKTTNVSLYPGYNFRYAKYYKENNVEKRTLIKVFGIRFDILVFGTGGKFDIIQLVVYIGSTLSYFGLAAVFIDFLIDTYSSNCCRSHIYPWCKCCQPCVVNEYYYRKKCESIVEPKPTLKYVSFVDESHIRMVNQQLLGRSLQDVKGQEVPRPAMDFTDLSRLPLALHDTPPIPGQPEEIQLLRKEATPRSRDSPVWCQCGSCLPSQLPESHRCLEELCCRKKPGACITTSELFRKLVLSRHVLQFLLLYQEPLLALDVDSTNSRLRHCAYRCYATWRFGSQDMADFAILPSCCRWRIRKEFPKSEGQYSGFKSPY
The data set can be described thus: Antagonist activity at human P2X7 receptor expressed in human 1321N1 cells assessed as inhibition of calcium flux by FLIPR. In kind it is functional, cell-based. In short, it runs like this: as §2

Activity calls are given as the source filed them.

As a reminder, the IC50 is the concentration that gives 50% inhibition. One may read the ED50 as the dose at which the effect has come halfway, by size or by number of responders. As usually defined, the half-life is the time needed for the level to fall by half in the phase considered. A higher half-life goes with slow loss. For `Clc1cccc(-c2nnnn2Cc2cccnc2)c1Cl`, the Activity in data set [1] was determined as 78%. Also, the IC50 in data set [2] is 316 nM; in data set [3], 398 nM; in [6], 200 nM. Besides, the outcome in data set [4] was inactive. The ED50 in data set [5] was determined as 76 µmol/kg. Further, the half-life in [7] is 1 h. The bioavailability in data set [8] is 19%.
With `Cc1ccccc1Cn1nnnc1-c1cccc(Cl)c1Cl`, the IC50 was 63.1 nM in data set [2], 158 nM in data set [3], 15.8 nM in [9] and 126 nM in data set [6].
Turning to `Fc1ccc(-n2nnnc2Cc2cccnc2)c(Cl)c1C(F)(F)F`, the IC50 in data set [9] is 20 nM; in data set [6] it was 158 nM.
On to `Clc1ccc(-c2nnnn2Cc2cccnc2)c(Cl)c1Cl`, for which the figures for the IC50 in [9] and in [6] were 200 nM and 1350 nM, respectively.
The like results for `Clc1cccc(-c2nnnn2Cc2cccnc2)c1` were, in that order, 7940 nM and over 10000 nM.
As to `O=C(NCC12CC3CC(CC(C3)C1)C2)c1cccc(Cl)c1Cl`, the IC50 in data set [9] was 63.1 nM.
As to `Clc1c(-c2nnnn2Cc2ccccc2)ccc(N2CCCC2)c1Cl`, the IC50 in data set [9] is over 10000 nM.
With `c1ccc(-c2nnnn2Cc2cccnc2)cc1`, the IC50 in data set [9] was 25100 nM; in data set [6], over 10000 nM.
Consider `FC(F)(F)c1cccc(-n2nnnc2Cc2cccnc2)c1Cl`, for which the IC50 is 50.1 nM in [2], 25.1 nM in data set [3], 12.6 nM in [9] and 50.1 nM in data set [6].
Take `Cc1ncccc1Cn1nnnc1-c1cccc(Cl)c1Cl`: the IC50 is 200 nM in data set [2], 158 nM in data set [3], 31.6 nM in data set [9] and 200 nM in [6].
With `Clc1cccc(-c2nnnn2Cc2ccccc2)c1Cl`, the figures for the IC50 in data set [2], in data set [9] and in data set [6] were 79.4 nM, 39.8 nM and 501 nM, respectively.
For the compound `Clc1cccc(-c2nnnn2Cc2ccccn2)c1Cl`, the IC50 in data set [9] is 501 nM; in data set [6] it was 2000 nM.
As to `Clc1cccc(-c2nnnn2Cc2ccncc2)c1Cl`, the IC50 is 3160 nM in [2], 20000 nM in [3], 794 nM in [9] and 2000 nM in [6].
Consider `Clc1ccc(-c2nnnn2Cc2cccnc2)cc1Cl`, for which the values for the IC50 in [9] and in data set [6] were 3980 nM and 7940 nM, respectively.
Take `Cc1nc(C)c(Cn2nnnc2-c2cccc(Cl)c2Cl)s1`: the IC50 in data set [2] was 1260 nM; in data set [9] it was 50.1 nM; in data set [6] it was 251 nM.
Take `FC(F)(F)c1cccc(-c2nnnn2Cc2cccnc2)c1Cl`: the IC50 in data set [2] is 63.1 nM; in data set [3], 79.4 nM; in data set [9], 12.6 nM; in data set [6], 158 nM.
For the compound `Fc1cccc(-c2nnnn2Cc2cccnc2)c1C(F)(F)F`, the IC50 in data set [9] is 631 nM.
For the compound `Clc1cccc(-n2nnnc2Cc2cccnc2)c1Cl`, the concentration for half-maximal inhibition (IC50) in data set [9] was 100 nM; in [6], 398 nM.
The like results for `Cc1noc(C)c1Cn1nnnc1-c1cccc(Cl)c1Cl` were, in that order, 158 nM and 794 nM.
On to `Cc1ccccc1Cn1nnnc1-c1cccc(C)c1C`, for which the IC50 in [9] was 251 nM; in data set [6], 1260 nM.
For `Fc1ccc(-c2nnnn2Cc2cccnc2)c(Cl)c1Cl`, in that order: 12.6 nM and 398 nM.
The like results for `COc1cccc(-c2nnnn2Cc2ccccc2Cl)c1OC` were, in that order, 3980 nM and over 10000 nM.
On to `Fc1ccc(-n2nnnc2Cc2cccnc2)c(Cl)c1Cl`, for which the values for the IC50 in data set [2], in data set [3] and in [9] were 100 nM, 39.8 nM and 25.1 nM, respectively.
As to `c1ccc(Cn2nnnc2-c2cccc3cccnc23)cc1`, the IC50 in [9] is 25100 nM.
Regarding `c1ccc(Cn2nnnc2-c2cccc3ncccc23)cc1`, the IC50 in [9] was 15800 nM; in data set [6], over 10000 nM.
`Clc1ccc(Cl)c(-c2nnnn2Cc2cccnc2)c1`: the IC50 in data set [9] was 15800 nM; in data set [6] it was over 10000 nM.
Regarding `Clc1cccc(-c2nnnn2CCc2cccnc2)c1Cl`, the figures for the IC50 in data set [9] and in data set [6] were 12600 nM and over 10000 nM, respectively.
As to `Clc1ccccc1-c1nnnn1Cc1cccnc1`, in [9], the 50% inhibitory concentration (IC50) is 15800 nM.
On to `Fc1c(-c2nnnn2Cc2cccnc2)cccc1C(F)(F)F`, for which the IC50 in data set [2] is 79.4 nM; in data set [3], 501 nM; in data set [9], 63.1 nM; in data set [6], 501 nM.
In the case of `c1ccc(Cn2nnnc2-c2ccncc2)cc1`, the IC50 in [9] is 31600 nM.
